Measured values reported in ChEMBL document CHEMBL1139348, “Identification and optimization of a novel inhibitor of mitochondrial calpain 10” (J Med Chem, 2009).
Calls of active or inactive are those of the source. The calls are words filed in the database; no cut-off is given here. Where a SMILES comes first, the peptide text is derived from it. The star is where a group is joined. X1 = COc1ccc(S*)cc1; SEt = CCS*

Legend:
[1] = Inhibition of calpain-10 in rabbit mitochondrial matrix fractions by spectrofluorimetry; design: species or system Oryctolagus cuniculus
How it was run: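 Matrix fraction from Percoll/sucrose-purified rabbit renal cortical mitochondria, stored at -80°C. Matrix added to activity buffer, then inhibitor at various concentrations and sLLVY-AMC (50 µM); AMC hydrolysis followed spectrofluorometrically under linear conditions. IC50 from means of at least 3 separate experiments.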

Oryctolagus cuniculus [2] = species: Oryctolagus cuniculus; assay: Inhibition of calpain-10 in rabbit mitochondrial matrix fractions at 1 uM preincubated for 5 mins in presence of 1 mM dithiothreitol by spectrofluorimetry
How it was run: (§1)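 Rabbit renal mitochondrial matrix preincubated 15 min with inhibitor (1 µM), activity on sLLVY-AMC measured 5 min; then BME (1 mM) or DTT (1 mM) added for 5 min and AMC release monitored for another 5 min. Mean and SE, n ≥ 3.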

Oryctolagus cuniculus [3] = species: Oryctolagus cuniculus; assay: Inhibition of calpain-10 in rabbit mitochondrial matrix fractions at 1 uM preincubated for 5 mins in presence of 1 mM beta-mercaptoethanol by spectrofluorimetry; how it was run: as §1
Oryctolagus cuniculus [4] = species: Oryctolagus cuniculus; assay: Inhibition of calpain-10 in rabbit mitochondrial matrix fractions at 1 uM preincubated for 5 mins by spectrofluorimetry

IC50 [1] [nM] | SMILES | also measured
290 | N=C(N)NCCC[C@H](NC(=O)CNC(=O)[C@H](Cc1ccc(O)cc1)NC(=O)[C@@H](N)CS)C(=O)N[C@@H](CCCCN)C(=O)N[C@@H](CCCCN)C(=O)O (H-CYGRKK-OH) | 
> 100000 | C[C@H](NC(=O)CNC(=O)[C@H](Cc1ccc(O)cc1)NC(=O)[C@@H](N)CS)C(=O)O (H-CYGA-OH) | 
> 100000 | CSC[C@H](N)C(=O)N[C@@H](Cc1ccc(O)cc1)C(=O)NCC(=O)N[C@@H](C)C(=O)N[C@@H](CCCCN)C(=O)O (H-C(Me)YGAK-OH) | 
> 40000 | CC(C)[C@H](NC(=O)[C@@H](N)CS)C(=O)NCC(=O)N[C@@H](C)C(=O)N[C@@H](CCCCN)C(=O)O (H-CVGAK-OH) | 
2000 | C[C@H](NC(=O)CNC(=O)[C@H](C)NC(=O)[C@@H](N)CS)C(=O)N[C@@H](CCCCN)C(=O)O (H-CAGAK-OH) | 
240 | N=C(N)NCCC[C@H](NC(=O)CNC(=O)[C@H](Cc1ccc(O)cc1)NC(=O)[C@@H](N)CS)C(=O)N[C@@H](CCCCN)C(=O)O (H-CYGRK-OH) | 
100 | C[C@H](NC(=O)CNC(=O)[C@H](Cc1ccc(O)cc1)NC(=O)[C@@H](N)CS)C(=O)N[C@@H](CCCCN)C(=O)O (H-CYGAK-OH) | Activity (Oryctolagus cuniculus [2]): inactive; Activity (Oryctolagus cuniculus [3]): inactive; inhibition (Oryctolagus cuniculus [4]): 90%
60 | COc1ccc(SSC[C@H](N)C(=O)N[C@@H](Cc2ccc(O)cc2)C(=O)NCC(=O)N[C@@H](C)C(=O)N[C@@H](CCCCN)C(=O)O)cc1 (H-C(X1)YGAK-OH) | 
2000 | CCSSC[C@H](N)C(=O)N[C@@H](Cc1ccc(O)cc1)C(=O)NCC(=O)N[C@@H](C)C(=O)N[C@@H](CCCCN)C(=O)O (H-C(SEt)YGAK-OH) | 
4 | CCCC[C@@H](C=O)NC(=O)[C@H](CC(C)C)NC(=O)OCc1ccccc1 [CALPEPTIN] | 

SMILES | IC50 [1] [nM] | also measured
C[C@H](NC(=O)CNC(=O)[C@@H](N)Cc1ccc(O)cc1)C(=O)N[C@@H](CCCCN)C(=O)O (H-YGAK-OH) | > 100000 | 
